According to ChEMBL document CHEMBL4811269, “Design, synthesis and antibacterial evaluation of novel C-11, C-9 or C-2'-substituted 3-O-descladinosyl-3-ketoclarithromycin derivatives” (Bioorg Med Chem Lett, 2021):
In brackets after ≈: the same amount, converted by molar mass.

Key:
Assay type in all cases: functional
Streptococcus pneumoniae [1] = experiment: Antibacterial activity against erythromycin-resistant Streptococcus pneumoniae B1 by broth microdilution method
How it was run: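 MIC by standard NCCLS broth microdilution, reported in µg/mL. The strain expresses the ermB gene. Clarithromycin and azithromycin were run alongside as references.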

Pseudomonas aeruginosa = experiment: Antibacterial activity against penicillin-susceptible Pseudomonas aeruginosa ATCC 27853 by broth microdilution method
How it was run: (§1)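 MIC determined by standard broth microdilution per NCCLS recommendations, read as minimal inhibitory concentration in µg/mL. Standard ATCC strains tested alongside the other panel strains, with clarithromycin and azithromycin as reference agents.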

Bacillus subtilis = experiment: Antibacterial activity against penicillin-susceptible Bacillus subtilis ATCC9372 by broth microdilution method; how it was run: as §1
Staphylococcus aureus [2] = experiment: Antibacterial activity against methicillin-resistant Staphylococcus aureus ATCC 43300 by broth microdilution method
How it was run: (§2)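 MIC by standard NCCLS broth microdilution against resistant S. aureus strains, reported in µg/mL. Clarithromycin and azithromycin were run alongside as references.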

Streptococcus pyogenes = experiment: Antibacterial activity against erythromycin-resistant Streptococcus pyogenes R1 by broth microdilution method
How it was run: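 MIC by standard NCCLS broth microdilution, reported in µg/mL. The strain is a clinically isolated erythromycin-resistant strain. Clarithromycin and azithromycin were run alongside as references.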

Staphylococcus aureus [3] = experiment: Antibacterial activity against penicillin-resistant Staphylococcus aureus ATCC 31007 by broth microdilution method; how it was run: as §2
Streptococcus pneumoniae [4] = experiment: Antibacterial activity against erythromycin-resistant Streptococcus pneumoniae AB11 by broth microdilution method
How it was run: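 MIC by standard NCCLS broth microdilution, reported in µg/mL. The strain expresses the ermB and mefA genes. Clarithromycin and azithromycin were run alongside as references.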

Staphylococcus aureus [5] = experiment: Antibacterial activity against erythromycin-susceptible Staphylococcus aureus ATCC 25923 by broth microdilution method; how it was run: as §1

| SMILES | MIC (Streptococcus pneumoniae [1]) [mg/L] | MIC (Pseudomonas aeruginosa) [mg/L] | MIC (Bacillus subtilis) [mg/L] | MIC (Staphylococcus aureus [2]) [mg/L] | MIC (Streptococcus pyogenes) [mg/L] | MIC (Staphylococcus aureus [3]) [mg/L] | MIC (Streptococcus pneumoniae [4]) [mg/L] | MIC (Staphylococcus aureus [5]) [mg/L] |
| --- | --- | --- | --- | --- | --- | --- | --- | --- |
| CO[C@]1(C)C[C@@H](C)[C@H](OC(=O)c2cccc(C)c2)[C@H](C)CN(C)CCOC(=O)[C@H](C)C(=O)[C@H](C)[C@H]1O[C@@H]1O[C@H](C)C[C@H](N(C)C)[C@H]1OC(=O)c1cccc(C)c1 | > 256 | > 128 | > 128 | > 256 | > 256 | > 256 | > 256 | 128 (≈ 164 µM) |
| COc1cccc(C(=O)O[C@@H]2[C@H](C)CN(C)CCOC(=O)[C@H](C)C(=O)[C@H](C)[C@@H](O[C@@H]3O[C@H](C)C[C@H](N(C)C)[C@H]3OC(=O)c3cccc(OC)c3)[C@](C)(OC)C[C@H]2C)c1 | > 256 | > 128 | > 128 | > 256 | > 256 | > 256 | > 256 | 128 (≈ 157 µM) |
| CO[C@]1(C)C[C@@H](C)[C@H](OC(=O)c2cccc(Cl)c2)[C@H](C)CN(C)CCOC(=O)[C@H](C)C(=O)[C@H](C)[C@H]1O[C@@H]1O[C@H](C)C[C@H](N(C)C)[C@H]1OC(=O)c1cccc(Cl)c1 | > 256 | > 128 | > 128 | > 256 | > 256 | > 256 | > 256 | 64 (≈ 77.9 µM) |
| CCCc1ccc(C(=O)O[C@@H]2[C@H](C)CN(C)CCOC(=O)[C@H](C)C(=O)[C@H](C)[C@@H](O[C@@H]3O[C@H](C)C[C@H](N(C)C)[C@H]3OC(=O)c3ccc(CCC)cc3)[C@](C)(OC)C[C@H]2C)cc1 | > 256 | > 128 | > 128 | > 256 | > 256 | > 256 | > 256 | 64 (≈ 76.5 µM) |
| CO[C@]1(C)C[C@@H](C)[C@H](OC(=O)c2cccc(F)c2)[C@H](C)CN(C)CCOC(=O)[C@H](C)C(=O)[C@H](C)[C@H]1O[C@@H]1O[C@H](C)C[C@H](N(C)C)[C@H]1OC(=O)c1cccc(F)c1 | > 256 | > 128 | > 128 | > 256 | > 256 | > 256 | > 256 | 128 (≈ 162 µM) |
| CCc1ccc(C(=O)O[C@@H]2[C@H](C)CN(C)CCOC(=O)[C@H](C)C(=O)[C@H](C)[C@@H](O[C@@H]3O[C@H](C)C[C@H](N(C)C)[C@H]3OC(=O)c3ccc(CC)cc3)[C@](C)(OC)C[C@H]2C)cc1 | > 256 | > 128 | > 128 | > 256 | > 256 | > 256 | > 256 | 64 (≈ 79.1 µM) |
| CCOc1ccc(C(=O)O[C@@H]2[C@H](C)CN(C)CCOC(=O)[C@H](C)C(=O)[C@H](C)[C@@H](O[C@@H]3O[C@H](C)C[C@H](N(C)C)[C@H]3OC(=O)c3ccc(OCC)cc3)[C@](C)(OC)C[C@H]2C)cc1 | > 256 | > 128 | > 128 | > 256 | > 256 | > 256 | > 256 | 128 (≈ 152 µM) |
| CO[C@]1(C)C[C@@H](C)[C@H](OC(=O)c2ccc([N+](=O)[O-])cc2)[C@H](C)CN(C)CCOC(=O)[C@H](C)C(=O)[C@H](C)[C@H]1O[C@@H]1O[C@H](C)C[C@H](N(C)C)[C@H]1OC(=O)c1ccc([N+](=O)[O-])cc1 | > 256 | > 128 | > 128 | > 256 | > 256 | > 256 | > 256 | 64 (≈ 75.9 µM) |
| CC[C@H]1OC(=O)[C@H](C)[C@@H](O[C@H]2C[C@@](C)(OC)[C@@H](O)[C@H](C)O2)[C@H](C)[C@@H](O[C@@H]2O[C@H](C)C[C@H](N(C)C)[C@H]2O)[C@](C)(OC)C[C@@H](C)C(=O)[C@H](C)[C@@H](O)[C@]1(C)O [CLARITHROMYCIN] | > 256 | 16 (≈ 21.4 µM) | ≤ 0.25 | > 256 | 256 (≈ 342 µM) | > 256 | 256 (≈ 342 µM) | ≤ 0.25 |
| CO[C@]1(C)C[C@@H](C)[C@H](OC(=O)c2cccc(Br)c2)[C@H](C)CN(C)CCOC(=O)[C@H](C)C(=O)[C@H](C)[C@H]1O[C@@H]1O[C@H](C)C[C@H](N(C)C)[C@H]1OC(=O)c1cccc(Br)c1 | > 256 | > 128 | > 128 | > 256 | > 256 | > 256 | > 256 | 64 (≈ 70.3 µM) |
| CC[C@H]1OC(=O)[C@H](C)[C@@H](O[C@H]2C[C@@](C)(OC)[C@@H](O)[C@H](C)O2)[C@H](C)[C@@H](O[C@@H]2O[C@H](C)C[C@H](N(C)C)[C@H]2O)[C@](C)(O)C[C@@H](C)CN(C)[C@H](C)[C@@H](O)[C@]1(C)O [AZITHROMYCIN] | > 256 | 32 (≈ 42.7 µM) | ≤ 0.25 | > 256 | 256 (≈ 342 µM) | > 256 | 128 (≈ 171 µM) | ≤ 0.25 |
| CO[C@]1(C)C[C@@H](C)[C@H](OC(=O)c2ccc(F)cc2)[C@H](C)CN(C)CCOC(=O)[C@H](C)C(=O)[C@H](C)[C@H]1O[C@@H]1O[C@H](C)C[C@H](N(C)C)[C@H]1OC(=O)c1ccc(F)cc1 | > 256 | > 128 | > 128 | > 256 | > 256 | > 256 | > 256 | 128 (≈ 162 µM) |
| COc1ccc(C(=O)O[C@@H]2[C@H](C)CN(C)CCOC(=O)[C@H](C)C(=O)[C@H](C)[C@@H](O[C@@H]3O[C@H](C)C[C@H](N(C)C)[C@H]3OC(=O)c3ccc(OC)cc3)[C@](C)(OC)C[C@H]2C)cc1 | > 256 | > 128 | > 128 | > 256 | > 256 | > 256 | > 256 | 64 (≈ 78.7 µM) |
| CO[C@]1(C)C[C@@H](C)[C@H](OC(=O)c2ccc(C(F)(F)F)cc2)[C@H](C)CN(C)CCOC(=O)[C@H](C)C(=O)[C@H](C)[C@H]1O[C@@H]1O[C@H](C)C[C@H](N(C)C)[C@H]1OC(=O)c1ccc(C(F)(F)F)cc1 | > 256 | > 128 | > 128 | > 256 | > 256 | > 256 | > 256 | 64 (≈ 72 µM) |
| CO[C@]1(C)C[C@@H](C)[C@H](OC(=O)c2ccccc2Br)[C@H](C)CN(C)CCOC(=O)[C@H](C)C(=O)[C@H](C)[C@H]1O[C@@H]1O[C@H](C)C[C@H](N(C)C)[C@H]1OC(=O)c1ccccc1Br | > 256 | > 128 | > 128 | > 256 | > 256 | > 256 | > 256 | 128 (≈ 141 µM) |
| CO[C@]1(C)C[C@@H](C)[C@H](OC(=O)c2cccc([N+](=O)[O-])c2)[C@H](C)CN(C)CCOC(=O)[C@H](C)C(=O)[C@H](C)[C@H]1O[C@@H]1O[C@H](C)C[C@H](N(C)C)[C@H]1OC(=O)c1cccc([N+](=O)[O-])c1 | > 256 | > 128 | > 128 | > 256 | > 256 | > 256 | > 256 | 128 (≈ 152 µM) |
| CO[C@]1(C)C[C@@H](C)[C@H](OC(=O)c2cc(Cl)cc(Cl)c2)[C@H](C)CN(C)CCOC(=O)[C@H](C)C(=O)[C@H](C)[C@H]1O[C@@H]1O[C@H](C)C[C@H](N(C)C)[C@H]1OC(=O)c1cc(Cl)cc(Cl)c1 | > 256 | > 128 | > 128 | > 256 | > 256 | > 256 | > 256 | 128 (≈ 144 µM) |
